# KCNQ1 inh = inhibitors of human KCNQ1 channel, primary screen, cell-based, thallium flux, high-throughput. Potassium voltage-gated channel subfamily KQT member 1 (Homo sapiens), P51787. 310,000 compounds, 1.3% hits. AID 2642, 2010. B-score at 10 µM. CHO-K1 KCNQ1, FluxOR thallium flux fluorescence; active compounds read high;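 active means compounds whose thallium flux B-score, printed positive for inhibition, exceeds three library SD while starting fluorescence stays within three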;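 further: channel opened by potassium depolarization with thallium stimulus after 20 min compound exposure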
# KCNK3 inh = human KCNK3 channel inhibitors, primary screen, CHO cells, FluxOR thallium flux, B-score. Potassium channel subfamily K member 3 (Homo sapiens), O14649. FluxOR fluorescence; active compounds read low. B-score at 10 µM. 340,000 compounds, 0.84% hits. AID 602410, 2012;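 active means B-score under library mean minus 4 SD, starting fluorescence ratio at most library mean plus 5 SD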;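 further: more negative B-score means stronger inhibition of thallium flux through KCNK3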
# Target sequence (O14649 whole entry, looked up): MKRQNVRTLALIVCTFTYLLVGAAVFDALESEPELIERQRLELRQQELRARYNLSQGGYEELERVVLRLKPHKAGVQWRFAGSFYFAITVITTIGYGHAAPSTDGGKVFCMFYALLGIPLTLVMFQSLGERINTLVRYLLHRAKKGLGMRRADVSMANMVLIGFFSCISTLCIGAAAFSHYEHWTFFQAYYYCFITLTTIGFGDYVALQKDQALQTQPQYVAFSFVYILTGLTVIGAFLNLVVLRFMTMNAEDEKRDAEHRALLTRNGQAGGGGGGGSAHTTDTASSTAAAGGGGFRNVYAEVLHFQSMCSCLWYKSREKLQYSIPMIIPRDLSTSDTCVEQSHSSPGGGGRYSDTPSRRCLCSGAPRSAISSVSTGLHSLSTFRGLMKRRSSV
# hERG rescue = hERG rescue from dofetilide block, primary screen, cell-based, CHO-hERG, FluxOR thallium flux, dofetilide IC70. dofetilide IC70 present. Voltage-gated inwardly rectifying potassium channel KCNH2 (Homo sapiens), Q12809. AID 1511, 2009. 310,000 compounds, 0.51% hits. activation (rescue from dofetilide block), less the hit threshold, % at 10 µM;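 active means activation above the mean of controls blocked by dofetilide plus 5 SD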;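 further: thallium influx through hERG after potassium depolarization seen as dye fluorescence rise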
# KCNK9 inh = KCNK9 potassium channel inhibitors, primary screen, HEK293 cells, thallium flux | B-score at 10 µM | FluxOR thallium flux fluorescence; active compounds read low | 310,000 compounds, 1.2% hits | Potassium channel subfamily K member 9 (Homo sapiens), Q9NPC2;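 active means ratio B-score over 3 SD below the library mean, with starting fluorescence within 5 SD of its mean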;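 further: negative B-score means less thallium flux so channel inhibition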
# Kir21 block = inhibitors of mouse Kir2.1 inward-rectifier potassium channel; Inward rectifier potassium channel 2 (Mus musculus), P35561; HEK293-Kir2.1, FluxOR thallium flux fluorescence; active compounds read low; B-score at 10 µM; 310,000 compounds, 0.85% hits; AID 1672, 2009;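 active means fluorescence ratio B-score at or below minus 3 SD of library scores, with starting-brightness B-score within 2 SD, cut at about -4.2 in these data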;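 further: channel flux triggered by added potassium and thallium sulfate stimulus; B-score of peak minus minimum fluorescence over baseline after thallium stimulus; more negative B-score means stronger Kir2.1 block with less thallium influx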
# KCNQ1 pot = potentiators or activators of KCNQ1 channel, primary screen, cell-based, thallium flux, high-throughput. Potassium voltage-gated channel subfamily KQT member 1 (Homo sapiens), P51787. CHO-K1 KCNQ1, thallium flux FluxOR fluorescence; active compounds read high. B-score at 10 µM. 310,000 compounds, 0.35% hits. AID 2648, 2010;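 active means fluorescence ratio B-score, a plate-corrected score, at least three library SD, with initial intensity B-score within 5 SD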
#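 System: Stable KCNQ1 CHO-K1 line | Incubation: 90 min dye loading and 20 min compound exposure, both at room temperature | Measure: Ratio B score | Medium: Assay buffer for compound exposure, DMSO matched across wells | Compound dosing: Single-concentration screen | Probe or stimulus: K+/Tl+ depolarizing stimulus | Measured by: Kinetic FluxOR fluorescence, 10 s baseline plus 110 s post-stimulus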
# KCNK9 inh conf = KCNK9 potassium channel inhibitors, confirmation, HEK293 cells, thallium flux, duplicate; shares compounds with KCNK9 inh; FluxOR thallium flux fluorescence; inhibition, % at 10 µM; 4,900 compounds, 43% hits;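 active means thallium signal inhibited by more than 5 SD of the compound-free buffer control wells, on both duplicate plates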;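 further: 0% = assay buffer control wells without compound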
# Kir2-1 spec = mouse Kir2.1 channel inhibition, confirmation, selectivity assay for KCNK9 modulator project, cell-based, HEK293, thallium flux; shares compounds with KCNK9 inh; Kir2.1 cells, FluxOR thallium flux fluorescence; inhibition, % at 10 µM; 4,900 compounds, 4% hits; AID 492993, 2010;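 active means thallium signal drop more than 5 SD beyond the mean of the no-compound control wells, seen in both duplicate plates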;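 further: signal is fluorescence rise after thallium addition divided by baseline fluorescence; plate controls were assay buffer only for no effect and full block by chlorpromazine control for full effect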
# KCNK9 uninduced = thallium flux in non-induced HEK293 cells, confirmation, counter-screen for KCNK9 inhibitor project, cell-based, second counter screen, non-induced KCNK9-HEK293; AID 492997, 2010; inhibition, % at 10 µM; 4,900 compounds, 40% hits; shares compounds with KCNK9 inh; FluxOR thallium flux;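 active means thallium signal drop beyond 5 SD of the untreated control mean, on both duplicate plates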;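 further: plate controls were buffer only IC0 wells for no effect and SID17386958 at its maximal inhibitory level for full effect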
# Starred values were filed as active, the others as inactive; i = inactive; . = not tested or not shown. Sampled rows, rich in hits. Any-hit rate of the full collection: about 3.7%.
SMILES,KCNQ1 inh,KCNK3 inh,hERG rescue,KCNK9 inh,Kir21 block,KCNQ1 pot,KCNK9 inh conf,Kir2-1 spec,KCNK9 uninduced
Cc1cc(C)c(OCC(=O)Nc2ccccc2N2CCOCC2)c(C)c1,i,-10*,-7,-10*,-2,i,i,i,48%*
Cc1csc(CNC(=O)c2ccc(OC3CCN(CCc4ccccc4)CC3)cc2)n1,i,i,-8,i,-1.8,i,.,.,.
COc1cc(CNCc2cccs2)ccc1OCc1ccccc1,i,i,-10,i,-3,i,.,.,.
O=C(NCc1ccccc1)C1=C[C@H](c2ccc3c(c2)OCO3)C[C@H](OCCCCO)O1,i,i,-9,i,0,i,i,i,i
CC(c1cccs1)N(C(=O)Nc1ccccc1)C1CCCCC1 (stereo not drawn),i,i,-20,i,-0.33,i,i,i,i
COc1ccc(NC(=O)c2csc(Cc3ccc(Cl)cc3)n2)cc1,i,i,-12,i,-1.5,i,.,.,.
CC(C)OC(=O)c1c(NS(=O)(=O)c2ccccc2)sc2c1CCCC2,i,i,18*,i,-0.65,31*,i,i,i
Cc1ccc(S(=O)(=O)N2CCN(Cc3cc(C(C)(C)C)ccc3O)CC2)cc1,i,i,-12,i,-0.03,i,.,.,.
CCN(CC)S(=O)(=O)c1cccc(-c2nnc(SCCOc3ccccc3C)o2)c1,i,i,-15,i,0.69,i,i,i,i
CC(=O)c1cccc(NC(=O)CN2CCc3cc4c(cc3C2)OCCCO4)c1,i,i,-13,i,-0.11,i,.,.,.
CCOc1ccccc1OCCOc1ccccc1CC,i,i,-8,i,-1.9,i,i,i,i
Cc1ccc(S(=O)(=O)NCC(=O)OCc2nnc(-c3ccccc3)o2)cc1,i,i,-18,i,1.1,i,.,.,.
Cc1noc(C)c1CSc1nc2ccccc2c(=O)n1-c1ccc(Cl)cc1,i,i,-6,i,0.07,i,i,i,i
CCN(C(=O)/C=C/c1ccccc1)C1CCCCC1,i,i,-10,i,1.1,i,i,i,i
Cc1ccc(Nc2nc3ccccc3nc2-n2nc(C)cc2C)cc1,i,i,-10,-9.8*,0.91,i,57%*,i,32%*
C=CCOc1ccc(/C=C2\SC(=S)N(NS(=O)(=O)c3ccccc3)C2=O)cc1,i,i,-4,i,3.3,15*,i,i,i
O=C(Nc1cccc(C(F)(F)F)c1)c1csc(-c2ccncc2)n1,i,i,-10,i,1.4,i,.,.,.
Cc1ccc(OCCOCCOc2cccc3cccnc23)c(Br)c1,i,i,-10,i,-1.9,i,i,i,i

# Screening results: PubChem, Johns Hopkins Ion Channel Center
